These results are taken from publication PMC10546485 (Journal of medicinal chemistry, 2022).

For data set [1], the system named is mouse opioid μ receptor expressed in CHO cell lines. As to the kind of experiment: In vitro competitive radioligand binding assay, MOR. Particulars: ratio of Ki values. The essentials:
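CHO membranes (30 μg) expressing mouse μ or κ, or human δ, opioid receptor were incubated with radioligand and varied test compound in TME (pH 7.4) for 1.5 h at 30 °C, then filtered. Nonspecific binding was defined with 5 μM naltrexone, U50,488 or SNC80.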

The target of data set [2] is human δ opioid receptor expressed in CHO cell lines (Homo sapiens, UniProt P41143). Put plainly: In vitro competitive radioligand binding assay, DOR. Particulars: ratio of Ki values.
Data set [3] has as its target DOR (DOR-CHO membrane protein) (Homo sapiens, UniProt P41143). Put plainly: DOR [35S]-GTPγS functional assay. In kind it is biochemical. On the technique in general: GTPγS resists hydrolysis and so accumulates on activated G proteins.
The test system of data set [4] is male Swiss Webster mice. As to the kind of experiment: Carmine red dye assay. In kind it is in vivo, mouse. Particulars: test compound 10 mg/kg oral gavage, morphine 5 mg/kg. In outline: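 Male Swiss Webster mice (5–8 wk, 25–35 g), 5–6 per group, housed singly. Test compound 10 mg/kg or vehicle given p.o. 5 min before morphine 5 mg/kg injection. Twenty min after morphine, 0.2 mL 6% carmine red in 0.5% CMC/ddH₂O given p.o. Time to first red pellet recorded, 6 h cut-off. One-way ANOVA with corrected Dunnett test.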

The conditions of data set [5]: male rats, after oral administration; cited from earlier work.
The test system of data set [6] is gastrointestinal transit. Particulars: MNTX intraperitoneally, morphine 5 mg/kg s.c.; cited from earlier work.
Data set [7] deals with patients. Particulars: long-term study; cited from earlier work.
The test system of data set [8] is CYP3A4. The settings on record: cited from earlier work.

Where only a bound is given, the exact number is not on record here.

Sequence of human δ opioid receptor expressed in CHO cell lines (P41143 whole entry): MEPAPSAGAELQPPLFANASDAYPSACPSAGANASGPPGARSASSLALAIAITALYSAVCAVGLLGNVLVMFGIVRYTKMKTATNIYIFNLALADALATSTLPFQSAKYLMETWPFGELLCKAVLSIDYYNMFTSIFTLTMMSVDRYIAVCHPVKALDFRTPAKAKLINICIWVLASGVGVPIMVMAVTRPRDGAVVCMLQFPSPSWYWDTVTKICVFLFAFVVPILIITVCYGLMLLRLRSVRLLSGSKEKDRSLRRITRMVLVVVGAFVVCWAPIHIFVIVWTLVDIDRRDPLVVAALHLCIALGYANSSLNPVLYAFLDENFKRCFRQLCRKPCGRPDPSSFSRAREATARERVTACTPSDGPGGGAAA
Sequence of DOR (DOR-CHO membrane protein) (P41143 whole entry): as above

With `O=C(Cc1cc[nH]n1)N[C@H]1CC[C@@]2(O)[C@H]3Cc4ccc(O)c5c4[C@@]2(CCN3CC2CC2)[C@H]1O5` [Compound 2, 17-Cyclopropylmethyl-3,14β-dihydroxy-4,5α-epoxy-6α-(3′-pyrazolylacetamido)morphinan], the “selectivity for the MOR over both the KOR and DOR” value in data set [1] is listed as “at least a hundred-fold”. The same measure, in the same setting: to `O=C(Cc1cn[nH]c1)N[C@H]1CC[C@@]2(O)[C@H]3Cc4ccc(O)c5c4[C@@]2(CCN3CC2CC2)[C@H]1O5` [Compound 5, 17-Cyclopropylmethyl-3,14β-dihydroxy-4,5α-epoxy-6α-(4′-pyrazolylacetamido)morphinan] belongs “at least a hundred-fold”. For `O=C(Cc1cc[nH]n1)N[C@@H]1CC[C@@]2(O)[C@H]3Cc4ccc(O)c5c4[C@@]2(CCN3CC2CC2)[C@H]1O5` [Compound 14, 17-Cyclopropylmethyl-3,14β-d/hydroxy-4,5α-epoxy-6β-(3′-pyrazolylacetamldo)morphinan], the δ/μ selectivity entry in data set [2] is reported as “hundreds-fold”.

For the compound `O=C(CCc1cc[nH]n1)N[C@@H]1CC[C@@]2(O)[C@H]3Cc4ccc(O)c5c4[C@@]2(CCN3CC2CC2)[C@H]1O5` [Compound 15], in data set [2], the δ/μ selectivity entry is listed as “hundreds-fold”.

In turn, `O=C(N[C@@H]1CC[C@@]2(O)[C@H]3Cc4ccc(O)c5c4[C@@]2(CCN3CC2CC2)[C@H]1O5)c1cnc[nH]1` [Compound 19, 17-Cyclopropylmethyl-3,14β-dlhydroxy-4,5α-epoxy-6β-(5′-imldazolylcarboxamldo)morphinan] came in with a concentration giving a half-maximal response (EC50) in data set [3] of 0.0191 ± 0.00591 µM. As to `O=C(N[C@@H]1CC[C@@]2(O)[C@H]3Cc4ccc(O)c5c4[C@@]2(CCN3CC2CC2)[C@H]1O5)c1ncc[nH]1` [Compound 22, 17-Cyclopropylmethyl-3,14β-dihydroxy-4,5α-epoxy-6β-(2′-imidazolylcarboxamido)morphinan], the δ/μ selectivity entry in data set [2] was “hundreds-fold”. Same read-out and setting: next, `O=C(Cc1ncc[nH]1)N[C@@H]1CC[C@@]2(O)[C@H]3Cc4ccc(O)c5c4[C@@]2(CCN3CC2CC2)[C@H]1O5` [Compound 23, 17-Cyclopropylmethyl-3,14β-dihydroxy-4,5α-epoxy-6β-(2′-imidazolylacetamido)morphinan]: “hundreds-fold”. Regarding `C[N@+]1(CC2CC2)CC[C@]23c4c5ccc(O)c4O[C@H]2C(=O)CC[C@@]3(O)[C@H]1C5` [MNTX, methylnaltrexone], the “reversal of the inhibitory effects of morphine on GI motility” value in data set [4] was “no blockage was observed”. Further, in data set [5], the oral bioavailability was under 1%. Also, the “block of the antitransit effects of morphine” value in data set [6] is given as “effective”. Further, in data set [7], the “cardiac-related adverse event, share of patients” value is listed as “less than 1%”.

Consider `CC(C)(NC(=O)C1=C(O)[C@@H]2Oc3c(O)ccc4c3[C@@]23CCN(CC2CC2)[C@H](C4)[C@]3(O)C1)c1nc(-c2ccccc2)no1` [naldemedine], for which the “substrate of CYP3A4” value in data set [8] is reported as “substrates”.

On to `C=CCN1CC[C@]23c4c5ccc(O)c4O[C@H]2[C@@H](OCCOCCOCCOCCOCCOCCOCCOC)CC[C@@]3(O)[C@H]1C5` [naloxegol], for which the “substrate of CYP3A4” value in data set [8] is given as “substrates”.

One may read the EC50 as the midpoint of the concentration-response curve. A lower EC50 goes with greater potency.
